# Sampled rows, rich in hits. Any-hit rate of the full collection: about 2%.
# ASAP1 inh: ASAP1 ArfGAP inhibition | ASAP1-stimulated ARF1 GTP hydrolysis, GDP FP detection | 360,000 tested, 0.19% active | inhibition, % at 16.5 µM; in the data active = inhibition above about 25%;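 note: 0% = vehicle with enzyme and substrate and 100% = no enzyme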
# TDP2 absorb: TDP2 (human) inhibition, absorbance primary screen | 370,000 tested, 0.34% active | recombinant TDP2, T5PNP hydrolysis, p-nitrophenol absorbance 415 nm | inhibition, % at 12.8 µM | AID 720702 | O95551;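 active = inhibition above the mean of all tested compounds plus 3 SD, set per campaign, cut at about 25% in these data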;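 note: 0% = DMSO with enzyme and 100% = buffer with substrate but no TDP2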
#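 Assay system: Recombinant human TDP2 | Quantity: 120 nM TDP2 per well | Incubation: 2 h at 37 °C | Signal: Epi absorbance | Evaluation: Percent inhibition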
# LEDGF integ inh: blocks HIV-1 LEDGF/p75-dependent DNA integration; TR-FRET IN-LEDGF/p75 DNA integration, Eu/Cy5; inhibition, % at 3.7 µM; 370,000 tested, 0.64% active;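 active = inhibition above the screen-wide mean plus 3 SD, cut at about 13% in these data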;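 note: signal is the Cy5 over europium emission ratio at 671 and 618 nm; 0% = plate median of compound wells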
# UHRF1 MBD2 ctr: UHRF1 methyl-DNA binding inhibition; AID 687016; 370,000 tested, 0.75% active; UHRF1 binding to methylated oligo, TR-FRET; Q96T88; inhibition, % at 4.4 µM; in the data active = inhibition above about 21%;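 note: UHRF1 SRA domain binding a hemimethylated CpG hairpin DNA probe; 0% = median of test compound wells and 100% = reference inhibitor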
# Target sequence (Q96T88 whole entry, looked up, the tested form may be a part): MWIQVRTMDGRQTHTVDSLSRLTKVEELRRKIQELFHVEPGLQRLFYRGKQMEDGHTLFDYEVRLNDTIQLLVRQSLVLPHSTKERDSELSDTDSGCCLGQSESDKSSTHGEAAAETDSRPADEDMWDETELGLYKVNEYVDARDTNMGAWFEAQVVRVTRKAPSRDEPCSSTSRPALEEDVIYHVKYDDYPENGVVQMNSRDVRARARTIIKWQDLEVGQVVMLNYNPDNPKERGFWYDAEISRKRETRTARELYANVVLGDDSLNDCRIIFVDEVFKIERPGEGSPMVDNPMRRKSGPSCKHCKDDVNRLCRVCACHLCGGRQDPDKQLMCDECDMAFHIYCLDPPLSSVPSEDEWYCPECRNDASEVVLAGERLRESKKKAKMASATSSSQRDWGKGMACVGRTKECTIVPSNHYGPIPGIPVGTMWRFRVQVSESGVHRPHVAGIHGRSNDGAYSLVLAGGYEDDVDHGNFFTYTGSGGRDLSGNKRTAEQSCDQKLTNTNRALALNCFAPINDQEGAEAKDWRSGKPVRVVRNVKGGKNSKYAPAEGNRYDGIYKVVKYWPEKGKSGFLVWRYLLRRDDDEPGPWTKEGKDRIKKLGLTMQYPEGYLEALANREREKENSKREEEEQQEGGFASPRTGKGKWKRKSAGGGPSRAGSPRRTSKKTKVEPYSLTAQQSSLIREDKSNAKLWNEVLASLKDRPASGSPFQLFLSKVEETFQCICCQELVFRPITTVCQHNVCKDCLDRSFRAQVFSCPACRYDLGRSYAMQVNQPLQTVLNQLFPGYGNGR
# MBD2 DNA inh: inhibitors of human MBD2 binding to methylated oligonucleotide; 370,000 tested, 0.31% active; inhibition, % at 4.4 µM; AID 686964; TR-FRET; in the data active = inhibition above about 13%
# ARFGAP1 inhibitor: rat ARFGAP1 inhibition; 360,000 tested, 0.26% active; inhibition, % at 16.5 µM; Arfgap1-stimulated ARF1 GTP hydrolysis, GDP FP detection; Q62848;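 active = inhibition above a per-plate limit, mean inhibition of low control wells plus 3 SD, cut at about 25% in these data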;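 note: 0% = DMSO wells with enzyme and 100% = wells lacking Arfgap1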
#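 Material: rat Arfgap1 catalytic domain, aa 1-136; also added: human ARF1(Δ1-17)-GTP substrate; compound dosing: one concentration, 16.5 µM, DMSO 1.26%; incubation: GTP hydrolysis reaction 2 h at 25 °C; measured by: Tracer-displacement fluorescence polarization with EDTA stop, 620/688 nm; evaluation: % inhibition from polarization; repeats: one replicate per compound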
# The depositor's hits bear a star; x = not tested or not shown.
SMILES,ASAP1 inh,TDP2 absorb,LEDGF integ inh,UHRF1 MBD2 ctr,MBD2 DNA inh,ARFGAP1 inhibitor
O=C(Nc1ccc(F)cc1F)Nc1csc2ccccc12,14.4,-10.2,-4.7,33.1*,0.3,1.1
O=C(Nc1nncs1)c1cccnc1Cl,-4.1,11.8,-0.9,24.9*,10.1,1.9
O=C(CSc1nc2ccccc2n1Cc1ccccc1Cl)N/N=C\c1cccc(Oc2ccccc2)c1,x,5.2,-0.3,-1.4,-0.6,x
CC(C)(C)c1ccc(-c2nnc(SCC(=O)Nc3ccc4c(c3)OCCO4)n2-c2ccc(Cl)cc2)cc1,x,-3.1,-1.2,-2.8,2.2,x
O=Cc1nc(Nc2cc(F)cc(F)c2)nc(NC2CCCC2)n1,x,7.1,6.2,-3.6,2.9,x
Cc1[nH]c2ccccc2c1/C=N/NC(=O)c1cc(C(C)C)[nH]n1,-3.5,8.2,-2.8,25.0*,2.4,12.7
O=c1[nH]c(SCc2nc3ccccc3c(=O)n2-c2ccccc2)nc2ccccc12,5.0,3.9,2.5,34.8*,-6.5,7.1
CCOc1cccc(-c2nnc(SCC(=O)Nc3ccc4c(c3)OCO4)n2N)c1,x,5.1,-2.1,-1.0,-5.1,x
CC(NCC1COc2ccccc2O1)C(=O)NCc1ccccc1 (centres undefined),6.2,-2.1,1.3,25.1*,8.7,8.2
COc1cc(C(=O)OC2CCCCC2=O)cc(OC)c1C (centres undefined),0.0,-7.0,-4.4,22.6*,7.1,5.3
Cc1nnc(SCc2ccccc2)[nH]c1=O,-12.4,-8.1,-5.5,-2.3,1.7,6.2
O=S1(=O)CCOCCCN1Cc1ccccc1F,0.3,6.2,1.0,41.4*,-3.3,-6.2
COC(=O)c1ccc(OC(=O)CS(=O)c2ccccc2[N+](=O)[O-])cc1 (centres undefined),4.9,-3.2,-0.4,62.4*,-2.5,2.4
Cc1ccc(S(=O)(=O)/N=C2/C=C(C3C(=O)CC(C)(C)CC3=O)C(=O)c3ccccc32)cc1,-2.5,51.1*,39.7*,4.1,-13.1,5.5
CC(=O)Nc1cc(-c2cccc(C(=O)N(C)C)c2)cn2c(-c3ccccc3)cnc12,-0.9,3.8,-2.0,-3.3,-1.3,-5.1
Cn1nc(C(F)(F)F)c(C#N)c1N1CCN(c2ccccn2)CC1,0.9,4.1,-1.4,22.9*,8.5,0.5
CN(Cc1ccco1)c1ncnc2ccc(-c3ccoc3)cc12,2.8,-4.2,20.4*,22.2*,12.8,-7.3
COc1cc2c(ccc3cc(OC)c(OC)c(O)c32)cc1O,-6.0,7.6,36.4*,52.5*,26.9*,-0.5
O=C1NN(c2ccc(Cl)cc2)C(=O)/C1=C\c1ccc(-c2cccc(C(=O)O)c2)o1,-10.0,-5.2,-0.3,28.0*,4.9,-0.7
O=C(Nc1c2c(nc3ccccc13)CCCC2)c1ccccc1Cl,11.3,5.1,4.8,-1.4,1.9,4.1
CCCOC(=O)c1c(NC(=O)C2CCCO2)sc(C(=O)OC)c1C (centres undefined),-5.8,2.8,2.3,24.6*,1.6,-1.9
CS(=O)(=O)N(CC(=O)Nc1ccc(S(=O)(=O)N2CCCC2)cc1)c1cccc(F)c1,-3.7,1.9,0.7,27.6*,6.1,8.9
COc1ccccc1C1c2c(ncn(-c3ccccc3)c2=N)Oc2ccc3ccccc3c21 (centres undefined),x,-7.3,4.6,0.1,-2.8,x
Cc1ccc(N(C(=O)C2CCC(=O)N2)C2(C(=O)NC3CCCC3)CCCCC2)cc1 (centres undefined),4.1,4.8,0.2,77.8*,-2.3,-7.8
CN1C(=O)C[C@@](C#N)(C(=O)Nc2nc3ccc(F)cc3s2)[C@H]1c1ccccc1,x,2.5,-1.4,-0.1,2.1,x
SMILES,ASAP1 inh,TDP2 absorb,LEDGF integ inh,UHRF1 MBD2 ctr,MBD2 DNA inh,ARFGAP1 inhibitor
N#Cc1ccc(NCCCN2CCC(C(O)(c3ccccc3)c3ccccc3)CC2)cc1,x,1.1,2.0,1.1,-4.7,x
CC(C)(Oc1ccc(Cl)cc1)C(=O)Nc1ncccn1,5.3,10.1,3.5,21.6*,12.7,-7.7
COc1ccc(CN(C)CC#Cc2ccccc2)c(OC)c1,x,3.1,-0.6,2.5,-0.6,x
C[C@H]1CCCN1c1ccc2c(c1)O[C@@H]1CCN(C1)S2(=O)=O,x,9.7,-0.4,4.2,3.2,x
O=S1(=O)c2ccc(N3CCN(Cc4ccccc4F)CC3)cc2Oc2ccccc2CN1Cc1cn(Cc2cccc(F)c2)nn1,x,-3.7,-5.3,-0.1,0.3,x
COc1ccc(-n2c(CN3CCC(C(N)=O)CC3)nc3ccc([N+](=O)[O-])cc3c2=O)c(OC)c1,3.5,-3.6,23.4*,4.3,5.8,4.3
C/C(=N\NC(=O)c1cc(-c2ccccc2)nc2ccccc12)c1ccc(Cl)cc1,x,-3.8,0.6,-4.0,5.5,x
COc1ccc(C2CCC3(CCC(=O)N3CCOC(=O)NCc3ccc(Cl)cc3)CC2)cc1 (centres undefined),x,4.3,-0.5,2.2,5.9,x
O=C(Nc1cccc(F)c1)O[C@@H]1CC[C@@]23CCCN2C(=O)CCC[C@H]3C1,x,-6.2,0.1,-4.2,-5.4,x
CC1CCN(C(=S)c2cn(Cc3cccc(F)c3)c3ccccc23)CC1,1.6,3.1,2.2,29.5*,-2.8,-2.5
O=C1C(NC(=O)C(F)(F)Br)CCCCN1Cc1cccc(C(F)(F)F)c1 (centres undefined),x,5.6,-0.7,-0.9,-2.8,x
COc1ccc(C(=O)C2CCCN(C(=O)c3c4c(nn3C)CCCC4)C2)cc1F (centres undefined),-17.4,2.3,-4.4,39.0*,1.6,-2.9
CCN(C)C(=O)CNc1nnnn1-c1ccccc1,x,9.9,-1.8,1.9,0.1,x
CC(C)(C)[C@H](NC(=O)c1cc(Cl)cc(Cl)c1)C(=O)N1CCC[C@H]1C(=O)N[C@H](C#N)CC(=O)O,x,8.2,0.6,1.0,-2.1,x
CCN1CCN(c2c(Cl)cccc2NC(=O)c2ccco2)CC1,9.9,-0.7,4.8,23.2*,11.2,1.1
Cc1cc(C(=O)COC(=O)c2cccnc2Cl)c(C)n1C,4.8,2.2,34.5*,-0.5,-4.5,5.7
Nc1ccc(-n2nc3ccccc3n2)cc1,12.7,9.7,1.7,-3.3,-4.2,0.7
CN(CC(=O)N1CCN(c2ccccc2)CC1)S(=O)(=O)c1cnc[nH]1,3.9,-2.7,2.3,28.5*,-1.8,12.1
CCOC(=O)[C@]12CCC=C1N(Cc1ccc3c(c1)OCO3)C(=O)[C@H](CC(=O)NCCCCc1ccccc1)C2,0.4,-8.5,-7.1,1.4,9.4,11.5

# Assay outcomes: PubChem BioAssay, The Scripps Research Institute Molecular Screening Center
